# Reference: PubChem BioAssay
# Activity calls are given as the source filed them.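 How the source made its calls, unless noted: active means fluorescence slope higher than the sample average by over 3 SD (cut at about -0.22 in these data, passing the limit was not always enough); inactive means the rest.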
# Tests used:
# [1] = inhibitors of TNFa-induced NFkB p65 translocation, primary screen, imaging, HUVEC, MLSMR starter and 10KST1 sets (AID 438;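 active means inhibition above 20% together with a positive visual image hit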;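 further: compound added about 3h40 before a 20 min TNFalpha stimulation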;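 on inhibition: signal is the nuclear over cytoplasmic p65 intensity ratio per well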); conditions: HUVEC TNFa-induced p65 nuclear translocation; cell count: measured here: nuclei count (cytotoxicity indicator), at 2.08 µM; inhibition: at 2 µM, stronger effect = higher value, 0% TNFa-plus-vehicle, 100% no-TNFa wells
# [2] = reduction of polyQ htt aggregates in cells – imaging, exon1htt(103Q)mCFP cells, high-content imaging, primary screen (AID 483;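 active means visual image review flags a hit and inhibition of aggregation exceeds 20%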;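 further: compound exposure lasted 3 days before fixation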;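 on nuclei count: percent of the per-plate median nuclei count of sample wells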); conditions: exon1htt(103Q)mCFP cell line, aggregate imaging, at 2 µM; inhibition of aggregation: stronger effect = higher value; nuclei count: measured here: cell count, toxicity
# [3] = endothelial E-selectin expression blockers – imaging, HUVEC, immunofluorescence, MLSMR starter and 10KST1 sets, primary screen (AID 487;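 active means visually confirmed hit in the image check and inhibition above 20%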;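 on inhibition: signal is fraction of cell area covered by stained E-selectin grains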;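 on nuclei count: 100% = median nuclei count of all wells on the same plate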); conditions: HUVEC TNFalpha-induced E-selectin immunofluorescence imaging, at 2 µM; inhibition: stronger effect = higher value; nuclei count: measured here: cell number, toxicity
# [4] = biological target: Voltage-gated potassium channel subunit beta-2 (Rattus norvegicus) (UniProt P62483); assay: inhibitors of rat Kvbeta2 reductase activity – biochemical, NADPH fluorescence, primary screen (AID 622); conditions: recombinant KvBeta, 4-cyanobenzaldehyde reduction, at 10 µM, stronger effect = higher value;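 further: slope of raw intensity against log time taken from 70 to 1610 s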
# [5] = biological target: Voltage-gated potassium channel subunit beta-2 (Rattus norvegicus) (UniProt P62483); assay: enhancers of rat Kvbeta2 NADPH turnover – biochemical, NADPH fluorescence, primary screen (AID 623;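 active means NADPH fluorescence slope more negative than the mean of all samples by about 3 SD, 99.7% confidence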;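 further: fluorescence intensity change per second fitted from 20 to 320 s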); conditions: Recombinant KvBeta, NADPH fluorescence decrease slope, 10 min; at 10 µM; stronger effect = lower value
# [6] = biological target: Alpha-2C adrenergic receptor (Homo sapiens) (UniProt P18825); assay: compounds altering alpha2C-coupled GIRK flux – cell-based, HEK293 alpha2C/GIRK1/2, thallium flux, primary screen (AID 624;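 active means fluorescence slope after compound addition differing from the mean of all screened samples at 99.7% confidence, in either direction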;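 further: slope of fluorescence ratio to pre-addition baseline per second over 15 to 24 s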); conditions: thallium flux BTC fluorescence, at 10 µM, actives lie on both sides
# [7] = inhibitors of larval lipid processing in zebrafish, primary screen, whole organism, PED6 fluorescence, gall bladder and intestine (AID 686;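 active means a full or partial loss of lipid-probe fluorescence in the fish gall bladder, intestine or both, judged by eye; inactive means no fluorescence loss, or compound toxic to the fish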;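 further: larvae 5 to 7 days old with five fish per well; signal comes from phospholipase A2 cleavage of quenched PED6 carried via bile; overnight exposure to compound and PED6 before scoring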); conditions: Zebrafish larvae PED6 lipid processing, fluorescence scoring; screened at 20 µM (by protocol)
# Method in brief: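 Also added: quenched phospholipase substrate PED6, 100 nM final, ingested by larvae; System: zebrafish larvae, 5-7 d; Quantity: 5 larvae per well; Compound: 20 µM single dose; Schedule: overnight compound and PED6 incubation; Read-out: visual per-well fluorescence inhibition score; Measured by: By-eye fluorescence microscopy; Medium: E3.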
# [8] = blockers of RIG-like receptor reporter activation – cell-based, Sendai virus stimulus, luciferase, 10K MLSCN set, TLR/RLR signaling modifier project, primary screen (AID 602276;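 active means inhibition at or above 50% at 10 µM; inactive means inhibition below 50%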;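 further: firefly luciferase from ISG56 promoter only with Renilla not read in this screen; 0% = Sendai virus plus DMSO and 100% = medium plus DMSO without virus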); conditions: HEK293 RL24 IRF3 luciferase reporter, at 10 µM, stronger effect = higher value
# [9] = TLR3 IRF3 reporter activation blockers – cell-based, poly I:C stimulus, luciferase, 10K MLSCN set, primary screen (AID 602277;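 active means inhibition of the reporter signal at or above 50%; inactive means inhibition below 50%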); conditions: HEK293-TLR3 RL24 IRF3 luciferase reporter, at 10 µM, stronger effect = higher value
# Voltage-gated potassium channel subunit beta-2 (Rattus norvegicus), sequence (P62483 whole entry, looked up): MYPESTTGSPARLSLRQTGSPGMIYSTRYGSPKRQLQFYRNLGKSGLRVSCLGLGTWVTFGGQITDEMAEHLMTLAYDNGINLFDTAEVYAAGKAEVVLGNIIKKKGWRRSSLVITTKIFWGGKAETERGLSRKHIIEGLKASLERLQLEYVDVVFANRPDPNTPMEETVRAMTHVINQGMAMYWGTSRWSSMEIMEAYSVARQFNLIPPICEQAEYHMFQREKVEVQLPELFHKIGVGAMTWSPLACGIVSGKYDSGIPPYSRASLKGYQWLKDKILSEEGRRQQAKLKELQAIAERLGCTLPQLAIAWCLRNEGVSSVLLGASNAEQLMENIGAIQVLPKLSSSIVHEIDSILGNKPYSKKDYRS
# Alpha-2C adrenergic receptor (Homo sapiens), sequence (P18825 whole entry, looked up): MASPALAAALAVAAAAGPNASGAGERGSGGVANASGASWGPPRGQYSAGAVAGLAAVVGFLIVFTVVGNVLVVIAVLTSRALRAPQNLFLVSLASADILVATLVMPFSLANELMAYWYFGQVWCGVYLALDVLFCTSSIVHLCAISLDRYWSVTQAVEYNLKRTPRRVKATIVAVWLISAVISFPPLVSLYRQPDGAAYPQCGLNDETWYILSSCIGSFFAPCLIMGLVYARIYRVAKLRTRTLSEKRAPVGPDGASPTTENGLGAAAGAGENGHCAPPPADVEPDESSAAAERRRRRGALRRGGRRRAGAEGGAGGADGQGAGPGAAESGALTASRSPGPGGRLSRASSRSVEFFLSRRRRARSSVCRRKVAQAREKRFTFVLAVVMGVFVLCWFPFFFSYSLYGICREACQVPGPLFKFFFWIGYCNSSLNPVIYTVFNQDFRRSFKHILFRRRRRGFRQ
structure (smiles),measurement,setting,value
COc1ccc2cc(C(c3nnnn3C(C)(C)C)N3CCc4ccccc4C3)c(=O)[nH]c2c1 (centres undefined),cell count,[1],311
same,inhibition,[1],11.9% (inactive)
same,inhibition of aggregation,[2],5.3% (inactive)
same,nuclei count,[2],100%
same,inhibition,[3],1% (inactive)
same,nuclei count,[3],94.4%
same,fluorescence slope,[4],-0.347 (inactive)
same,NADPH fluorescence slope,[5],-5.8e-05 (inactive)
same,slope,[6],0.00475 (inactive)
same,outcome,[7],inactive
same,inhibition,[8],24.2% (inactive)
same,inhibition,[9],44.5% (inactive)
O=C(NC1=NCCS1)c1ccc2c(c1)C(=O)N(Cc1ccco1)C2=O,cell count,[1],447
same,inhibition,[1],0% (inactive)
same,inhibition of aggregation,[2],19.6% (inactive)
same,nuclei count,[2],96.6%
same,inhibition,[3],-60.7% (inactive)
same,nuclei count,[3],111%
same,fluorescence slope,[4],-0.387 (inactive)
same,NADPH fluorescence slope,[5],2.7e-06 (inactive)
same,slope,[6],0.00529 (inactive)
same,outcome,[7],inactive
same,inhibition,[8],19.1% (inactive)
same,inhibition,[9],24.4% (inactive)
COC(=O)c1ccc(CSc2nc3ccccc3s2)o1,cell count,[1],483
same,inhibition,[1],-6.3% (inactive)
same,inhibition of aggregation,[2],-4% (inactive)
same,nuclei count,[2],126%
same,inhibition,[3],-0.4% (inactive)
same,nuclei count,[3],104%
same,fluorescence slope,[4],-0.47 (inactive)
same,NADPH fluorescence slope,[5],-1.1e-05 (inactive)
same,slope,[6],0.00436 (inactive)
same,outcome,[7],inactive
same,inhibition,[8],-35.6% (inactive)
same,inhibition,[9],-50.2% (inactive)
Cc1nc2ccccc2nc1OCC(=O)Nc1cc(C(F)(F)F)ccc1N1CCOCC1,cell count,[1],410
same,inhibition,[1],-5.6% (inactive)
same,inhibition of aggregation,[2],19.2% (inactive)
same,nuclei count,[2],85.4%
same,inhibition,[3],80.7% (active)
same,nuclei count,[3],113%
same,fluorescence slope,[4],-0.429 (inactive)
same,NADPH fluorescence slope,[5],-3e-05 (inactive)
same,slope,[6],0.00495 (inactive)
same,outcome,[7],inactive
same,inhibition,[8],12.4% (inactive)
same,inhibition,[9],8.99% (inactive)
CC(=O)c1cccc(NC(=O)NCc2ccco2)c1,cell count,[1],385
same,inhibition,[1],0.8% (inactive)
same,inhibition of aggregation,[2],-4.5% (inactive)
same,nuclei count,[2],74.6%
same,inhibition,[3],-43.8% (inactive)
same,nuclei count,[3],79.8%
same,fluorescence slope,[4],-0.386 (inactive)
same,NADPH fluorescence slope,[5],6.8e-06 (inactive)
same,slope,[6],0.00558 (inactive)
same,outcome,[7],inactive
same,inhibition,[8],-3.74% (inactive)
same,inhibition,[9],-37.3% (inactive)
Cc1onc(-c2ccccc2)c1C(=O)NCCN1CCOCC1,cell count,[1],387
same,inhibition,[1],5% (inactive)
same,inhibition of aggregation,[2],-14% (inactive)
same,nuclei count,[2],129%
same,inhibition,[3],9.3% (inactive)
same,nuclei count,[3],93.5%
same,fluorescence slope,[4],-0.38 (inactive)
same,NADPH fluorescence slope,[5],-2.2e-05 (inactive)
same,slope,[6],0.0053 (inactive)
same,outcome,[7],inactive
same,inhibition,[8],0.171% (inactive)
same,inhibition,[9],0.994% (inactive)
COC(=O)Cn1cnc2sc(C)c(S(=O)(=O)N3CCC(C)CC3)c2c1=O,cell count,[1],543
same,inhibition,[1],-2.4% (inactive)
same,inhibition of aggregation,[2],-10.1% (inactive)
same,nuclei count,[2],106%
same,inhibition,[3],-31.1% (inactive)
same,nuclei count,[3],101%
same,fluorescence slope,[4],-0.473 (inactive)
same,NADPH fluorescence slope,[5],-2.3e-05 (inactive)
same,slope,[6],0.00523 (inactive)
same,outcome,[7],inactive
same,inhibition,[8],6.12% (inactive)
same,inhibition,[9],8.67% (inactive)
Cn1c(=O)[nH]c(=O)c2c1nc(N1CCOCC1)n2CC(O)COc1ccc2ccccc2c1 (centres undefined),cell count,[1],438
same,inhibition,[1],-4.5% (inactive)
same,inhibition of aggregation,[2],10.8% (inactive)
same,nuclei count,[2],107%
same,inhibition,[3],-54.4% (inactive)
same,nuclei count,[3],120%
same,fluorescence slope,[4],-0.44 (inactive)
same,NADPH fluorescence slope,[5],-3.2e-05 (inactive)
same,slope,[6],0.00556 (inactive)
same,outcome,[7],inactive
same,inhibition,[8],15.8% (inactive)
same,inhibition,[9],19.3% (inactive)
O=C1OCCC1Sc1ncnc2sccc12 (centres undefined),cell count,[1],498
same,inhibition,[1],-6.8% (inactive)
same,inhibition of aggregation,[2],-0.5% (inactive)
same,nuclei count,[2],125%
same,inhibition,[3],-1.7% (inactive)
same,nuclei count,[3],110%
same,fluorescence slope,[4],-0.376 (inactive)
same,NADPH fluorescence slope,[5],-7.9e-05 (inactive)
same,slope,[6],0.00502 (inactive)
same,outcome,[7],inactive
same,inhibition,[8],9.26% (inactive)
same,inhibition,[9],12.3% (inactive)
Cc1ccc(S(=O)(=O)NCC(c2cccnc2)N(C)C)cc1 (centres undefined),cell count,[1],453
same,inhibition,[1],-1.9% (inactive)
same,inhibition of aggregation,[2],2.5% (inactive)
same,nuclei count,[2],106%
same,inhibition,[3],-33.6% (inactive)
same,nuclei count,[3],127%
same,fluorescence slope,[4],-0.464 (inactive)
same,NADPH fluorescence slope,[5],-9.5e-06 (inactive)
same,slope,[6],0.00528 (inactive)
same,outcome,[7],inactive
same,inhibition,[8],7.09% (inactive)
same,inhibition,[9],15.6% (inactive)
COc1ccc2cc(C#N)c(N3CCN(Cc4nnnn4CCC(C)C)CC3)nc2c1,cell count,[1],363
same,inhibition,[1],7% (inactive)
same,inhibition of aggregation,[2],20.7% (inactive)
same,nuclei count,[2],85.8%
same,inhibition,[3],-5.8% (inactive)
same,nuclei count,[3],78.1%
same,fluorescence slope,[4],-0.379 (inactive)
same,NADPH fluorescence slope,[5],-3.8e-05 (inactive)
same,slope,[6],0.00501 (inactive)
same,outcome,[7],inactive
same,inhibition,[8],12.8% (inactive)
same,inhibition,[9],-2.3% (inactive)
COc1ccc(-c2nnc(SCc3nnc(-c4ccc(Cl)cc4)o3)n2-c2ccccc2)cc1,cell count,[1],565
same,inhibition,[1],-13.6% (inactive)
same,inhibition of aggregation,[2],12.1% (inactive)
same,nuclei count,[2],106%
same,inhibition,[3],17.2% (inactive)
same,nuclei count,[3],138%
same,fluorescence slope,[4],-0.398 (inactive)
same,NADPH fluorescence slope,[5],-6.2e-05 (inactive)
same,slope,[6],0.00535 (inactive)
same,outcome,[7],inactive
same,inhibition,[8],-45% (inactive)
same,inhibition,[9],-62.8% (inactive)
